High-throughput results (PubChem BioAssay)
A selection: hits, their analogues and other compounds. The true share with any hit is near 2.4%.
HKDC1 inh – inhibitors of human hexokinase HKDC1; 0.16% of 340,000 active; recombinant HKDC1, G6PDH/diaphorase resazurin coupled fluorescence; AID 493160; inhibition, % at 20 µM; Q2TB90;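 active means inhibition above about 35% when tested at 20 µM, limit read from the data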;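 further: plate controls were DMSO wells with enzyme for no effect and DMSO wells lacking enzyme for full effect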
Target sequence (Q2TB90 whole entry, looked up): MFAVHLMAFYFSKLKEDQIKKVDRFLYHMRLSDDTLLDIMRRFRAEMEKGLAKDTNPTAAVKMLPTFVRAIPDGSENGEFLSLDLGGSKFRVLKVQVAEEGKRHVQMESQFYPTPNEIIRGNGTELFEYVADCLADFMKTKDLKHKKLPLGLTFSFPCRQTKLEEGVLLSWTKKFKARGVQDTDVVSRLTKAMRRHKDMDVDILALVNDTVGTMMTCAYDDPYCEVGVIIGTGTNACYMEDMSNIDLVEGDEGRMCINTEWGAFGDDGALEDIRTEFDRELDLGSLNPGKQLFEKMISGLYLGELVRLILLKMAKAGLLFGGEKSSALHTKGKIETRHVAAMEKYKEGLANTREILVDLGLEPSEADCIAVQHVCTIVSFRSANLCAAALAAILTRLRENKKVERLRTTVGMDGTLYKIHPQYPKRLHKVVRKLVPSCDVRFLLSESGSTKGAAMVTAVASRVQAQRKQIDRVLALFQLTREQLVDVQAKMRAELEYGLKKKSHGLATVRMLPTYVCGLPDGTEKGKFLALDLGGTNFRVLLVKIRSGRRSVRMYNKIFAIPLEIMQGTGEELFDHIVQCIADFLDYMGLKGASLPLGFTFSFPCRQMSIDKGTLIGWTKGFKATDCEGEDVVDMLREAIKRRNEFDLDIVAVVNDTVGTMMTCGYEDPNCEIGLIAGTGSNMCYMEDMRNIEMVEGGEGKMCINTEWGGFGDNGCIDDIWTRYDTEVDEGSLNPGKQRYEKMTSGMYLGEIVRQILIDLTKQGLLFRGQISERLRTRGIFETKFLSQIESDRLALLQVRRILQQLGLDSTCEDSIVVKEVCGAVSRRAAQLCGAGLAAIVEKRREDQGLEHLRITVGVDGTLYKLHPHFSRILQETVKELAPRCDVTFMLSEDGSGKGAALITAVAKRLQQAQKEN
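System: Recombinant HKDC1 hexokinase | Amount: HKDC1 at 5 µg/mL | Reagent: Glucose with 1 mM ATP | Doses: Single 20 µM dose | Incubation: Reaction time 90 min, room temperature, protected from light | Signal: Coupled resazurin fluorescence, excitation 525 nm, emission 613 nm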
SUMO HTRF inh – blocks human SUMOylation mediated by UBC9; P63279; HTRF SUMOylation assay, SAE1/SAE2 + UBC9, in vitro; inhibition, % at 35 µM; 0.36% of 290,000 active; AID 2006; in the data active means inhibition above about 50%, passing the limit was not always enough; inconclusive means no clear call, values can overlap the other calls
PfM18AAP inh – blocks P. falciparum M18 aspartyl aminopeptidase. recombinant PfM18AAP, H-Glu-NHMec fluorogenic cleavage. inhibition, % at 7.35 µM. 1.2% of 290,000 active. AID 1822;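 active means inhibition above the campaign mean inhibition over all tested compounds plus 3 SD, cut at about 28% in these data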;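 further: 0% = plate median of test compound wells and 100% = 2 mM ZnCl2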
PfG6PD inh – PfG6PD (Plasmodium falciparum) enzyme inhibition; PfGluPho enzyme, NADPH resazurin-diaphorase fluorescence; inhibition, % at 20 µM; 0.78% of 350,000 active;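 active means inhibition reaching at least a set limit at 20 µM in the primary screen, cut at about 59% in these data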;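 further: 0% = DMSO wells with substrate and 100% = DMSO wells lacking glucose-6-phosphate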
A3A deaminase – inhibitors of human APOBEC3A DNA deaminase. P31941. inhibition, % at 20 µM. 0.41% of 330,000 active. recombinant A3A, FAM/TAMRA ssDNA deamination fluorescence;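 active means at least 40% inhibition at 20 µM here, with at most 30% in a related deaminase screen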;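 further: plate controls were A3A with DMSO for no effect and wells lacking A3A enzyme for full effect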
A3G deaminase – inhibitors of human APOBEC3G DNA deaminase. Q9HC16. recombinant A3G, ssDNA deamination FAM/TAMRA fluorescence. inhibition, % at 20 µM. 0.28% of 330,000 active. AID 493012;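 active means inhibition of at least 40% at 20 µM, with no more than 30% in the related APOBEC3A deaminase screen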;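 further: plate controls were DMSO wells with A3G for no effect and wells lacking A3G enzyme for full effect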
HKDC1 act conf – HKDC1 (human) activation, single-dose confirmed; AID 504708; inhibition, % at 20 µM; recombinant HKDC1, G6PDH/diaphorase resazurin fluorescence; stronger effect = lower value; 14% of 740 active; shares compounds with HKDC1 inh;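 active means inhibition at or below a set negative limit, negative inhibition meaning the enzyme was activated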
The depositor's hits bear a star; ? = inconclusive; nt = no result shown.

SMILES | HKDC1 inh | SUMO HTRF inh | PfM18AAP inh | PfG6PD inh | A3A deaminase | A3G deaminase | HKDC1 act conf
C=CCn1nc([N+](=O)[O-])nc1Sc1cccc2cccnc12 | -47 | -12 | 19 | 38 | 2 | -6 | -52*
CC(C)c1ccc(C2(C)NC(=O)N(C(C)C(=O)Nc3ccc(N4CCOCC4)cc3)C2=O)cc1 (stereo unspecified) | 5 | nt | nt | -2 | -1 | -4 | nt
O=S(=O)(NC1c2cccc3cccc(c23)C1N1CCN(CCO)CC1)c1ccccc1 (stereo unspecified) | -66 | 28 | 7 | -61 | nt | nt | -118*
CCOc1cc(CNCc2ccccc2)ccc1OCc1ccc(Cl)cc1 | -4 | -30 | 6 | 19 | -3 | -7 | nt
CC(C)OC(=O)c1c(NC(=O)c2cnn3c2NC(c2ccccc2)CC3C(F)(F)F)sc2c1CCCC2 (stereo unspecified) | -5 | 6 | 10 | 5 | 2 | -7 | nt
CCCCCCCC(=O)NC(Nc1ccc(S(N)(=O)=O)cc1)C(Cl)(Cl)Cl (stereo unspecified) | 4 | -10 | 0 | 14 | 0 | 0 | nt
Cc1ccc(S(=O)(=O)Nn2c(O)c(C=C3N=c4ccccc4=N3)sc2=S)cc1 | 11 | 8 | 15 | -15 | 3 | -4 | nt
C[C@@H](C(=O)Nc1ccc2c(c1)OCO2)n1c(=O)[nH]c2ccccc2c1=O | 7 | -10 | 15 | 16 | 5 | 17 | nt
CC(C)(C)NS(=O)(=O)c1ccc(NC(=S)NC(=O)C2CC2)cc1 | 5 | 6 | -17 | -5 | -4 | -8 | nt
Cc1cc(C2=NNC(=Nc3ccc(S(=O)(=O)N4CCOCC4)cc3)SC2)c(C)n1C | -73 | 2 | 23 | 54 | -5 | -4 | -47*
Cn1c(=O)c(=O)n(C)c2cc(S(=O)(=O)CCC(=O)Nc3ccc(F)cc3)ccc21 | 0 | 4 | 4 | -1 | -3 | -4 | nt
O=S(=O)(NC1c2cccc3cccc(c23)C1N1CCNCC1)c1ccccc1 (stereo unspecified) | -56 | -7 | -8 | -42 | 1 | -1 | -95*
CCOC(=O)C1CCCN(CCC(=O)Nc2cccc(Cl)c2C)C1 (stereo unspecified) | -4 | 12 | 2 | 10 | 4 | -2 | nt
CN(CC(=O)Nc1ccccc1Cl)C(=O)COC(=O)Cc1c(F)cccc1Cl | -4 | 8 | -9 | -5 | -1 | -7 | nt
O=C(CSc1nc(-c2ccc(F)cc2)nc2c1Cc1ccccc1O2)Nc1ccc(C(=O)O)cc1 | 44* | ? | -8 | -24 | nt | nt | -27
Oc1cccc(Nc2ccccc2)c1 | 9 | nt | nt | 7 | 0 | -7 | nt
CCOC(=O)C1=C(Cc2ccc(OC)cc2)C(=O)c2ccccc2C1=O | 71* | 9 | 7 | 95* | nt | nt | 56
C=CCOc1ccc(C=NNc2ccc(S(=O)(=O)Nc3ccccc3C(=O)O)cc2[N+](=O)[O-])cc1OC | 51* | nt | nt | -24 | -1 | -1 | -4
COc1ccc2c(c1)C(=NNC(=O)c1ccccn1)c1cc(OC)ccc1-2 | 42* | 10 | -3 | 17 | 0 | -5 | -13
C/C(O)=C(\N=Nc1cc(C)ccc1O)C(N)=O | -8 | -2 | 12 | -12 | -5 | -5 | nt
Cc1nc2ccccc2c(C)c1CC(=O)N(CC(C)C)c1c(N)n(Cc2ccccc2)c(=O)[nH]c1=O | -7 | nt | nt | -6 | 0 | -2 | nt
Oc1ccc(-c2nc3ccccc3s2)c(O)c1 | -2 | 12 | 4 | -3 | 3 | -2 | nt
O=C(O)c1cccc(-c2ccc(/C=c3/sc4nc5ccccc5n4c3=O)o2)c1 | 48* | 84* | 9 | 27 | 97 | 68 | -8
Cc1cccc(OCCn2ccnc2)c1C | -10 | 7 | 3 | -3 | 2 | -3 | nt
Cc1cccc(/C=N/n2c(-c3ccccc3)n[nH]c2=S)c1O | 7 | 16 | 10 | 36 | -5 | 28 | nt
Cc1ccc(NC(=O)[C@H](C)NC(=O)C2CCN(C(=O)[C@@H](N)C(C)C)CC2)cc1 | 7 | 5 | 0 | -4 | -4 | -8 | nt
CC12CCC(C(=O)N/N=C/c3ccc(O)cc3O)(OC1=O)C2(C)C (stereo unspecified) | -39 | 9 | 6 | -44 | -6 | -6 | -35*
COc1ccc(CCCc2n[nH]c(=S)n2C)cc1C | -7 | 0 | 22 | 27 | -1 | 27 | nt
COC(=O)Cc1ccc(NC(=O)c2ccc3c(c2)C(=O)N(CC2CCCO2)C3=O)cc1 (stereo unspecified) | -8 | 6 | 5 | 12 | -4 | -6 | nt
